Bioassay records deposited in PubChem by several laboratories.
The entries come from a sample that favours hits as a whole.
H69AR inhibit = blocks growth of human H69AR lung tumor cells | H69AR lung tumor viability, ATP luminescence, 72 h; stronger effect = lower value | viability, % at 10 µM | 6% of 85,000 active;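 active = viability at or below 40%; inactive = viability above 40%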;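 note: multidrug resistant small cell line overexpressing MRP-1 efflux transporter; 100% = mean luminescence of untreated control wells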
HCT116 bCat-KO = beta-catenin-lacking colon tumor cell growth suppression; viability, % at 10 µM; HCT116 beta-catenin knockout viability, CellTiter-Glo, 60 h; stronger effect = lower value; 1.5% of 140,000 active;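 active = viability at or under a set limit, the compound median less 4 SD, cut at about 6% in these data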;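 note: 0% = Hyamine 1622 control at 20 µM and 100% = untreated cell control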
Pyk2 oligo antag = antagonists of human Pyk2 oligomerization. Q14289. Q293 cells, Pyk2 FERM NanoBiT luminescence; stronger effect = lower value. z-score (the deposit names both 25 µM and 10 µM). 0.83% of 99,000 active;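 active = Z-score of -3 or lower, scaled per plate to the spread of control and sample wells; inactive = z-score above -3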;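 note: negative z-score means lost luminescence so less FERM oligomerization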
Target sequence (Q14289 whole entry, looked up): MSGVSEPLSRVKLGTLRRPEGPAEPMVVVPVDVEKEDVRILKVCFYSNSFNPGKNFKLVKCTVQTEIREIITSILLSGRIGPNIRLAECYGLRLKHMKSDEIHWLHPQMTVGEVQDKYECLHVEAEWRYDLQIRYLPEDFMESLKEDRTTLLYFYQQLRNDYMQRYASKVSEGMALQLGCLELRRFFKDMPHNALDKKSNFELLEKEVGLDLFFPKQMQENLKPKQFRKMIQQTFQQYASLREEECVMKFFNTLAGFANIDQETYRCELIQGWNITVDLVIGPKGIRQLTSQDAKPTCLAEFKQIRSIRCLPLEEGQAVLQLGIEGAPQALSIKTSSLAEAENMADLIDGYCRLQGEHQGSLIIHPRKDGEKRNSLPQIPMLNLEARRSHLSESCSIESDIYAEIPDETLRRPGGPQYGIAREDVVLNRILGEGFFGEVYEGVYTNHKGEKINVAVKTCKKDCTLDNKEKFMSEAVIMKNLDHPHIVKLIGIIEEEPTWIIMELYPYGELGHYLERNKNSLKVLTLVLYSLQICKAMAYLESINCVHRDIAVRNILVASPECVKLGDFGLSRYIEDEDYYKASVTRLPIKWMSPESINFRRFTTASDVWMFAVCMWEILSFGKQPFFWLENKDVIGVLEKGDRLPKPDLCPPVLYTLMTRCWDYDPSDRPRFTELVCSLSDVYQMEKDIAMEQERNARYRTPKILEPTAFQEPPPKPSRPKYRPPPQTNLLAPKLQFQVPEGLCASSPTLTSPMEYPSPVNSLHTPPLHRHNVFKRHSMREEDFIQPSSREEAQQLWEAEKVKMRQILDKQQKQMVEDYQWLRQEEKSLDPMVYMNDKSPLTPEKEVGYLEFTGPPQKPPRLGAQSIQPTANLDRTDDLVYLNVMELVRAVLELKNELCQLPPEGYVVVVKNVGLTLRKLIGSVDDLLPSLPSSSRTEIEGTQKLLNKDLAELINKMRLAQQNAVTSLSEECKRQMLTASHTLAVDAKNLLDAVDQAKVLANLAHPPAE
Fibroblast inh = blocks proliferation of human lung fibroblasts. 1.1% of 85,000 active. AID 719. LL 47 human lung fibroblast viability, ATP luminescence; stronger effect = lower value. viability, % at 10 µM;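 active = viability at or below 50% in the single dose screen; inactive = viability above 50%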;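 note: compound exposure lasted 72 h before the ATP readout; 100% = median luminescence of untreated cell-only wells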
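Benchmarks: Cell-only wells, no compound | Test system: LL 47 human lung fibroblasts, passage 12 or lower | Input: 1,150 cells/well | Measured by: CellTiter-Glo luminescence measuring cellular ATP | Medium: IMEM, 15% FBS supplement | Schedule: Overnight attachment after seeding, then 72 h compound exposure at 37 °C | Doses: Compound addition at 0.1% DMSO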
PTEN del growth = growth suppressors of cells with PTEN tumor suppressor deletion; HCT116 PTEN-null viability, CellTiter-Glo, 60 h; stronger effect = lower value; viability, % at 10 µM; 1.2% of 140,000 active;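 active = viability at or below a set limit, 4 SD under the median of all tested compounds, cut at about 3.7% in these data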;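 note: PTEN knockout HCT116 line with beta catenin targeted HCT116 as companion control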
HUVEC inhibit = blocks proliferation of human endothelial cells | HUVEC proliferation, CellTiter-Glo luminescence, 72 h; stronger effect = lower value | viability, % at 10 µM (by protocol) | 1.1% of 86,000 active | AID 648;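 active = viability at or below 30%; inactive = viability above 30%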;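 note: 100% = median luminescence of DMSO-only cell control wells on each plate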
The depositor's hits bear a star; . = no result shown.

SMILES	H69AR inhibit	HCT116 bCat-KO	Pyk2 oligo antag	Fibroblast inh	PTEN del growth	HUVEC inhibit
CC1(C)Cc2c(sc3[nH]c(=S)n(Cc4ccco4)c(=O)c23)CO1	29.8*	69.1	-0.1	87.5	70.0	80.3
Cc1ccc2nc3sc(C(=O)Nc4ccc(N5CCOCC5)cc4)c(N)c3cc2c1	.	80.1	.	.	75.9	.
CC(C)CC(c1nnnn1Cc1cccs1)N1CCN(c2nc3ccccc3s2)CC1 (configuration not stated)	79.3	63.6	-3.57*	95.1	65.0	100.5
CCOc1cc(NC(=O)c2ccco2)c(OCC)cc1NC(=O)COc1ccccc1C	19.8*	.	0.59	56.8	.	61.9
CC(C)OC(=O)CC(=O)CSc1nc2c(cc1C#N)CCC2	23.7*	27.2	-0.27	92.7	15.1	81.2
CNc1ccc(Br)cc(C(=O)/C=C/c2cc(OC)ccc2OC)c1=O	0.6*	7.4	0.28	89.6	11.9	79.5
COc1cccc(-c2nnc(NC(=O)c3ccccc3Br)o2)c1	34.4*	.	.	93.4	.	78.3
Cc1ccc(N(CC(O)CON=C2c3ccccc3-c3ccccc32)S(C)(=O)=O)cc1 (configuration not stated)	15.1*	19.4	-1.74	97.6	15.2	66.1
COCCn1nnnc1C(c1cccs1)N1CCN(c2nc3ccccc3s2)CC1 (configuration not stated)	82.0	79.8	-3.39*	87.0	65.6	95.9
CC1=C/C(=N\OS(=O)(=O)c2ccccc2)C(C(C)C)=CC1=O	.	1.5*	.	.	1.5*	.
O=C(CC1c2ccccc2Oc2ccccc21)N1CCN(c2ccccn2)CC1	38.4*	61.6	-0.43	109.9	57.5	96.7
COC(=O)Cn1c(=NC(=O)c2ccc(S(=O)(=O)N3CCc4ccccc4C3)cc2)sc2cc(OC)ccc21	.	85.3	.	.	86.9	.
O=C(COC(=O)C1CCN(/C=C/C(=O)C(F)(F)F)CC1)Nc1cccc(F)c1	.	96.2	.	.	101.2	.
O=S1(=O)CC(O)C(Nc2ccccc2Cl)C1 (configuration not stated)	.	107.6	1.13	.	92.7	.
CCC1CCCCN1S(=O)(=O)c1ccc(C(=O)Nc2nnc(-c3ccccc3Cl)o2)cc1 (configuration not stated)	20.5*	15.9	-0.96	63.9	15.6	57.2
COc1ccc(Nc2ncc(C(=O)N3CCC(C(N)=O)CC3)c3ccccc23)cc1	101.0	91.0	-0.2	100.5	102.4	93.7
C=CCc1ccccc1OCC(O)CN1CCN(CCN2C(=O)c3cccc4cccc(c34)C2=O)CC1 (configuration not stated)	.	2.4*	.	.	3.7*	.
O=C(N/N=C\C=C\c1ccco1)c1cc(-c2ccc3ccccc3c2)n[nH]1	.	6.7	.	.	3.6*	.
COc1ccc2c(c1)CCc1c(C(=O)Nc3cc(C)n(Cc4ccc(Cl)cc4)n3)noc1-2	5.3*	91.1	1.02	59.9	87.4	52.0
NCc1ccccc1COc1ccccc1	.	82.0	1.17	.	93.5	.
O=C(/C=C/c1ccccc1Cl)c1ccccc(=O)c1O	.	1.3*	.	.	2.1*	.
CC(=O)n1cc(/C=N/NC(=O)c2sc(C)nc2C)c2ccccc21	22.0*	44.6	-0.61	88.9	48.3	83.8
Cc1noc(C)c1C(=O)Nc1sc(C)c(-c2ccccc2)c1C#N	32.0*	85.9	-0.3	94.9	94.8	57.3
CC(=O)/C=C/n1c(=S)oc2ccccc21	.	5.3*	.	.	4.6	.
CCN(CC)c1ccc(C(=O)Nc2cccc(F)c2)cc1	25.0*	17.5	-1.02	77.1	26.7	46.9
SMILES	H69AR inhibit	HCT116 bCat-KO	Pyk2 oligo antag	Fibroblast inh	PTEN del growth	HUVEC inhibit
N=C1/C(=C/c2cccn2Cc2ccc(Cl)cc2)C(=O)N=C2SC=CN12	.	54.9	.	.	62.5	.
CCCCCCCC(=O)N/N=C(\C)c1cccnc1	93.5	90.3	-0.33	97.6	105.1	93.0
Cc1ccc2cccc(Oc3nnnn3-c3ccccc3)c2n1	73.9	91.3	-1.64	94.1	83.9	102.4
O=C(CSc1nnc(-c2c[nH]c3ccccc23)o1)c1ccc(-c2ccccc2)cc1	.	94.3	.	.	87.0	.
Cc1[nH]n(-c2ccccc2)c(=O)c1/C=N/N1C(=O)c2ccc3c4c(ccc(c24)C1=O)CC3	.	37.2	-0.59	.	28.7	.
O=C(NCCCN1CCOCC1)c1ccccc1	95.7	100.2	-0.19	101.7	114.4	96.4
COCC(=O)NNS(=O)(=O)c1ccccc1[N+](=O)[O-]	.	95.8	.	.	99.1	.
CO/C([O-])=N/c1c[n+](-c2ccc(Cl)cc2)no1	106.9	101.7	0.14	97.1	99.8	101.5
O=C1c2cccc3c(N4CCCCC4)ccc(c23)C(=O)N1c1ccccn1	.	65.8	0.09	.	66.4	.
Cc1ccc(N=c2oc3cc(O)ccc3cc2C(N)=O)cc1	39.4*	73.4	-1.42	82.2	79.4	47.4
O=C(CN1C(=O)COc2ccccc21)N1CCCc2ccccc21	98.3	102.8	0.66	97.6	105.1	101.3
O=C(c1ccc(F)cc1)C(CN1CCOCC1)c1ccccc1 (configuration not stated)	91.2	1.6*	-1.23	25.3*	1.6*	51.2
COC(=O)c1ccc(/C=C/C(=O)c2ccc(OC)c(OC)c2)cc1	.	3.3*	0.23	.	1.6*	.
Cc1nn(-c2ccccc2)c(Cl)c1/C=N/Nc1nc2ccccc2[nH]1	.	31.6	.	.	29.3	.
CCOC(=O)c1cccc(Nc2ncnc3ccc(C)cc23)c1	21.5*	42.5	-1.37	89.7	46.2	83.6
Cc1ccc(CNC(=O)C2CC(=O)N(c3ccc(OCC(=O)N4CCCC4)cc3)C2)cc1 (configuration not stated)	89.8	99.5	0.12	96.5	95.7	99.8
Cc1nc2sccc2c(=O)n1-c1cccc(Cl)c1	.	86.9	-0.28	.	81.8	.
Cc1ccc(N(CC(O)Cn2c3ccccc3c3ccccc32)S(C)(=O)=O)cc1 (configuration not stated)	31.5*	65.0	0.55	91.8	80.7	53.7
CCCCN(Cc1cc2cc(OC)ccc2[nH]c1=O)C(=O)COc1ccccc1	39.1*	.	1.25	103.7	.	93.3
O=C(C1CCCO1)N1CCN(C(=S)Nc2ccccc2Cl)CC1 (configuration not stated)	.	94.9	.	.	106.4	.
CCN1CCCC1CNC(=O)c1cc2c(-c3cccc(OC)c3)nn(C)c2s1 (configuration not stated)	59.6	2.6*	0.14	70.2	4.1	47.4
O=C(Nc1nnc(-c2ccc3c(c2)CCCC3)o1)c1ccccc1Cl	23.2*	27.4	.	71.6	27.6	22.6*
COc1ccc2c(c1)CCc1c(C(=O)NCc3ccc(Cl)cc3)noc1-2	50.9	81.8	1.41	105.2	99.2	88.7
O=S(=O)(c1ccccc1Cl)N1CCC(O)(c2ccc3c(c2)OCO3)CC1	.	90.3	-1.86	90.0	89.3	97.8
COc1ccc(Nc2oc(COc3ccc(Cl)cc3)nc2C#N)cc1	70.7	14.4	-0.05	101.9	36.9	78.8
CCN(CC)c1ccc(NC(=O)c2cc(OC)cc(OC)c2)c(C)c1	24.7*	11.6	-1.79	55.7	12.3	33.2
C=CCc1c(OC)ccc2ccc(=O)oc12	.	97.2	1.07	.	102.2	.
